# Measurements taken from publication PMC8861878 (The Journal of pharmacy and pharmacology, 2020).
# Values joined by “and” are separate entries in the source; they are usually repeats but may differ in a detail not shown here. Equal entries are not always repeated.
# Tests used:
# [1] = Mono-oxidation of isobavachin by pooled HLM, enzyme kinetics; format: in vitro ADME, human
# [2] = Glucuronidation of isobavachin by pooled HLM, enzyme kinetics; format: in vitro ADME, human
# UGT1A1 = target: T1, UGT1A1 (Homo sapiens, UniProt P22309); test: Glucuronidation of isobavachin by recombinant UGT1A1, enzyme kinetics; format: in vitro ADME; settings: formation of G1, substrate inhibition model
# T1 sequence (P22309 26-533): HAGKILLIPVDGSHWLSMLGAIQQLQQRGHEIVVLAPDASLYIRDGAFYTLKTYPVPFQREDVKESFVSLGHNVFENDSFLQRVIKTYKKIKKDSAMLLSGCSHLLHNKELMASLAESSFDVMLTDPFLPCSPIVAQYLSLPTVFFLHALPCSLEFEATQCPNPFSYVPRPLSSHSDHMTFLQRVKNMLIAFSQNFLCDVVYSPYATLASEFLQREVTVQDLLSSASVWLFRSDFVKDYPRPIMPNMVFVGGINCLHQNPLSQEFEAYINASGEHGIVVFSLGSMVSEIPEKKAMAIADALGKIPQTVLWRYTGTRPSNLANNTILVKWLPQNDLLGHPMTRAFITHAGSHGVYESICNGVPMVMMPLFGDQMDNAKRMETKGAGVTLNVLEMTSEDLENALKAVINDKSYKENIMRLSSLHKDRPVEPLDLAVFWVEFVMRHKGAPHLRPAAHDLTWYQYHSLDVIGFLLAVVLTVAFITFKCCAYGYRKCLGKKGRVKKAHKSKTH
# UGT1A9 [3] = target: T2, UGT1A9 (Homo sapiens, UniProt O60656); test: Glucuronidation of isobavachin by recombinant UGT1A9, enzyme kinetics; format: in vitro ADME; settings: formation of G1, substrate inhibition model
# T2 sequence (O60656 26-530): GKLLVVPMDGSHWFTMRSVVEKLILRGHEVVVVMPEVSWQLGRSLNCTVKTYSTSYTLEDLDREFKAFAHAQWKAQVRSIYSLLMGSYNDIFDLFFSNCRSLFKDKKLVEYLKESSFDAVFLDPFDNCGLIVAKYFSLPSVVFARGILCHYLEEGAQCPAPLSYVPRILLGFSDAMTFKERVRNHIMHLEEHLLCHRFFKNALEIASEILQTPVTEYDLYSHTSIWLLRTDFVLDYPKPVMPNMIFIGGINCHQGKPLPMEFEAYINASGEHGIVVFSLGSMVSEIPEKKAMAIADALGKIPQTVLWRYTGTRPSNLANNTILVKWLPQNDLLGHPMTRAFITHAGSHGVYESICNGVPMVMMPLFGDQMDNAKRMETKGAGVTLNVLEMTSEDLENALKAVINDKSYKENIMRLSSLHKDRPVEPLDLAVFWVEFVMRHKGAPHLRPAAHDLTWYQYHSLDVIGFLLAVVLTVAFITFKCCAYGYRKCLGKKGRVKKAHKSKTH
# CYP1A2 = target: T3, CYP1A2 (Homo sapiens, UniProt P05177); test: Inhibition of CYP1A2; format: in vitro ADME; settings: isobavachin 1, 10, 100 μM; substrate phenacetin (100 μM)
# T3 sequence (P05177 1-516): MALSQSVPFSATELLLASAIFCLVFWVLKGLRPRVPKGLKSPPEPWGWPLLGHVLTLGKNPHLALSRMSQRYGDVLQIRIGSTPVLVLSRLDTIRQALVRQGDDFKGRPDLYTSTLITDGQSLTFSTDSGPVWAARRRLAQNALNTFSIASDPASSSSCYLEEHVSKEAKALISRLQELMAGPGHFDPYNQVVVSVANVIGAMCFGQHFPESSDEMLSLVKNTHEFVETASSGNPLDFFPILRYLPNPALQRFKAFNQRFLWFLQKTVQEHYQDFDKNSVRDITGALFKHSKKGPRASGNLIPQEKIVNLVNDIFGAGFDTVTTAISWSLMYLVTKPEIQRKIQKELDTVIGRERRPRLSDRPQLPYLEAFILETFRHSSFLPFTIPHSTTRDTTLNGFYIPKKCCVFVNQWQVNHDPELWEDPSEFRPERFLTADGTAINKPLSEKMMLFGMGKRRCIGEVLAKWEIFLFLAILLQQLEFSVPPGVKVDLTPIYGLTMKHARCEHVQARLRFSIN
# Summary of the method: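 Recombinant human CYPs (CYP1A2 and 3A4 at 0.05 mg/ml; CYP2C8 and 2E1 at 0.1 mg/ml) with probe substrate in Tris-HCl 50 mM pH 7.4, MgCl2 5 mM and NADPH 1 mM at 37 °C for 60 min. Run without (control) or with test compound at 1, 10 or 100 μM. Acetonitrile stop; metabolite by UHPLC-TQD-MS; activity versus control, triplicate.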
# CYP2C19 = CYP2C19 (Homo sapiens, UniProt P33261); test: Inhibition of CYP2C19; format: in vitro ADME
# UGT1A9 [4] = target: T2, UGT1A9; test: Inhibition of UGT1A9; format: in vitro ADME
# expressed UGT enzymes = test: Reaction phenotyping with expressed UGT enzymes; format: in vitro ADME, human; settings: isobavachin at 10 μM (Figure S4B)
# [5] = based on the smallest AIC and SC values
# CYP2C19, sequence (P33261 whole entry): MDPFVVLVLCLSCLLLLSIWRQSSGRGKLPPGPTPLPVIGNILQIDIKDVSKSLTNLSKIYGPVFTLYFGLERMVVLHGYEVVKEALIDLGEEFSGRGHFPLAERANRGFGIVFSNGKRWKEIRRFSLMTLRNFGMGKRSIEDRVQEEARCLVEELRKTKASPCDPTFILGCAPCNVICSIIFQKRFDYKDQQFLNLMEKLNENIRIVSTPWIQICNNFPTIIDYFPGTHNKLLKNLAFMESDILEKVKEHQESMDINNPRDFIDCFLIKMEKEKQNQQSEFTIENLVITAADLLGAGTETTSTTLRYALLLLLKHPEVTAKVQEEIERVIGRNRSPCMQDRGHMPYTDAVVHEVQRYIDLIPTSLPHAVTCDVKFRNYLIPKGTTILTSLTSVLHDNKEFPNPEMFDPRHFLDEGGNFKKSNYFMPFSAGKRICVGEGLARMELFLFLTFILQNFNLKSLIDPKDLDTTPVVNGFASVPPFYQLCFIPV
smiles,measurement,setting,value
CC(C)=CCc1c(O)ccc2c1O[C@H](c1ccc(O)cc1)CC2=O [isobavachin],CLint (CLmax),"[1]; formation of M1, substrate inhibition model",59.81 μl/min per mg and 59.81 ± 21.18 μl/min per mg
same,CLint (CLmax),"[1]; formation of M2, Michaelis–Menten model",5.53 ± 0.93 μl/min per mg
same,CLint (CLmax),"[2]; formation of G1, Hill equation (CLmax)",148.79 ± 9.36 μl/min per mg
same,CLint (CLmax),"[2]; formation of G2, substrate inhibition model",21.82 ± 4.35 μl/min per mg
same,Ki,UGT1A1; substrate inhibition constant,40.82 ± 9.70 µM
same,Vmax,UGT1A1,7735.0 ± 1186.0 pmol/min per mg
same,Ki,UGT1A9 [3]; substrate inhibition constant,38.39 ± 8.88 µM
same,CLint (CLmax),UGT1A9 [3],202.62 ± 48.80 μl/min per mg
same,Vmax,UGT1A9 [3],3167.00 ± 426.4 pmol/min per mg
same,inhibitory effects,CYP1A2,negligible or weak
same,IC50,CYP2C19,270 ± 70 nM
same,residual activities,CYP2C19; 10 μM isobavachin,0 % of the negative control
same,Ki,"CYP2C19; substrate mephenytoin, competitive model (selected, smallest AIC and SC)",1550 nM
same,Ki,"CYP2C19; substrate mephenytoin, mixed-type model (not selected)",1550 ± 530 nM
same,Ki,"CYP2C19; substrate mephenytoin, non-competitive model (not selected)",3340 ± 490 nM
same,Inhibition type,CYP2C19; [5],competitive inhibition
same,α,"CYP2C19; substrate mephenytoin, mixed-type model",>>1
same,IC50,UGT1A9 [4],1210 ± 300 nM
same,residual activities,UGT1A9 [4]; 10 μM isobavachin,16.51 % of the negative control
same,Ki,"UGT1A9 [4]; substrate propofol, competitive model (not selected)",200 ± 30 nM
same,Ki,"UGT1A9 [4]; substrate propofol, mixed-type model (not selected)",430 ± 140 nM
same,Ki,"UGT1A9 [4]; substrate propofol, non-competitive model (selected, smallest AIC and SC)",440 ± 40 nM
same,Inhibition type,UGT1A9 [4]; [5],non-competitive inhibition mode
same,α,"UGT1A9 [4]; substrate propofol, mixed-type model",1.05 ± 0.70
same,UGT enzymes involved in glucuronidation,expressed UGT enzymes,"UGT1A1, 1A6, 1A7, 1A8, 1A9 and 2B4 have an important role in glucuronidation reaction"
